Assay results from ChEMBL document CHEMBL1122510, “Actinidin hydrolysis of substituted-phenyl hippurates: a quantitative structure-activity relationship and graphics comparison with hydrolysis by papain” (J Med Chem, 1984).

Experiment: Michaelis constant for Actinidin-catalyzed hydrolysis
Type: ADME
Outline: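 Actinidin purified in-house from kiwi fruit, stored as crystal suspension in 0.1 M sodium phosphate pH 6 with 20% ammonium sulfate; diluted, activated with aqueous DTE (~15 mg/mL), then diluted in 0.1 M sodium phosphate pH 6.0. Substituted-phenyl hippurate added in CH3CN to enzyme-buffer at 25 °C; initial hydrolysis rates read spectrophotometrically at ≥8 substrate concentrations.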

SMILES	Log 1/Km
O=C(CNC(=O)c1ccccc1)Oc1cccc(C(F)(F)F)c1	3.47
CC(=O)Nc1cccc(OC(=O)CNC(=O)c2ccccc2)c1	3.18
O=C(CNC(=O)c1ccccc1)Oc1cccc([N+](=O)[O-])c1	3.53
O=C(CNC(=O)c1ccccc1)Oc1ccc([N+](=O)[O-])cc1	3.8
O=C(CNC(=O)c1ccccc1)Oc1ccccc1	2.77
Cc1ccc(OC(=O)CNC(=O)c2ccccc2)cc1	2.95
Nc1ccc(OC(=O)CNC(=O)c2ccccc2)cc1	2.55
O=C(CNC(=O)c1ccccc1)Oc1cc(Cl)c(Cl)c(Cl)c1	4.01
CCc1cc(C)cc(OC(=O)CNC(=O)c2ccccc2)c1	3.52
O=C(CNC(=O)c1ccccc1)Oc1cccc(I)c1	3.93
COc1ccc(OC(=O)CNC(=O)c2ccccc2)cc1	2.87
O=C(CNC(=O)c1ccccc1)Oc1cccc(Cl)c1	3.63
Cc1cccc(OC(=O)CNC(=O)c2ccccc2)c1	3.26
CC(=O)c1ccc(OC(=O)CNC(=O)c2ccccc2)cc1	3.47
O=C(CNC(=O)c1ccccc1)Oc1ccc(F)cc1	2.72
NC(=O)c1ccc(OC(=O)CNC(=O)c2ccccc2)cc1	3.47
N#Cc1ccc(OC(=O)CNC(=O)c2ccccc2)cc1	3.62
O=C(CNC(=O)c1ccccc1)Oc1ccc(Cl)cc1	3.04
NC(=O)c1cccc(OC(=O)CNC(=O)c2ccccc2)c1	3.15
O=C(CNC(=O)c1ccccc1)Oc1cccc(F)c1	3.01
O=C(CNC(=O)c1ccccc1)Oc1cccc(Br)c1	3.64
O=C(CNC(=O)c1ccccc1)Oc1cc([N+](=O)[O-])cc([N+](=O)[O-])c1	3.9
O=C(CNC(=O)c1ccccc1)Oc1cc(Cl)cc(Cl)c1	3.84
NS(=O)(=O)c1ccc(OC(=O)CNC(=O)c2ccccc2)cc1	3.22
Cc1cc(C)cc(OC(=O)CNC(=O)c2ccccc2)c1	3.37
N#Cc1cccc(OC(=O)CNC(=O)c2ccccc2)c1	3.08
COc1cc(OC)cc(OC(=O)CNC(=O)c2ccccc2)c1	3.6
NS(=O)(=O)c1cccc(OC(=O)CNC(=O)c2ccccc2)c1	3.42
CC(C)(C)c1cccc(OC(=O)CNC(=O)c2ccccc2)c1	3.66
